{"source": "ChEMBL document CHEMBL1154095", "about": "“Separation of alpha-glucosidase-inhibitory and liver X receptor-antagonistic activities of phenethylphenyl phthalimide analogs and generation of LXRalpha-selective antagonists” (Bioorg Med Chem, 2009)", "note": "Calls of active or inactive are those of the source. No cut-off for these calls is given here."}
{"target": "not listed separately", "test": "Inhibition of Saccharomyces sp. alpha-glucosidase assessed as p-nitrophenol release", "method_in_brief": "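Yeast alpha-glucosidase at 0.2 mU/mL in 10 mM phosphate buffer pH 7.0 was preincubated with compound (1% v/v DMSO final) for 10 min at 37 °C. pNPG substrate (final 0.2 mM) was then added and incubated 10 min at 37 °C. The reaction was basified with Na2CO3, and released p-nitrophenol was read at A405. Triplicates, repeated at least twice, normalized averages, IC50.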", "units": {"IC50": "µM"}}
{"smiles": "O=C1c2ccccc2C(=O)N1c1ccc(CCc2cccc(O)c2)cc1", "IC50": "> 100"}
{"smiles": "O=C1c2c(Cl)c(Cl)c(Cl)c(Cl)c2C(=O)N1c1ccc(CCc2ccc(O)cc2)cc1", "IC50": 23}
{"smiles": "COc1ccc(CCc2ccc(N3C(=O)c4c(Cl)c(Cl)c(Cl)c(Cl)c4C3=O)cc2)cc1OC", "IC50": 18}
{"smiles": "COc1ccc(CCc2cccc(N3C(=O)c4ccccc4C3=O)c2)cc1OC", "IC50": "> 100"}
{"smiles": "O=C1c2c(Cl)c(Cl)c(Cl)c(Cl)c2C(=O)N1c1cccc(CCc2ccccc2)c1", "IC50": "> 100"}
{"smiles": "O=C1c2c(Cl)c(Cl)c(Cl)c(Cl)c2C(=O)N1c1cccc(/C=C/c2ccc(O)c(O)c2)c1", "IC50": 13}
{"smiles": "COc1ccc(CCc2ccc(N3C(=O)c4ccccc4C3=O)cc2)cc1", "IC50": "> 100"}
{"smiles": "COc1ccc(/C=C/c2ccc(N3C(=O)c4ccccc4C3=O)cc2)cc1OC", "IC50": "> 100"}
{"smiles": "COc1ccc(CCc2ccccc2N2C(=O)c3ccccc3C2=O)cc1OC", "IC50": "> 100"}
{"smiles": "O=C1c2c(Cl)c(Cl)c(Cl)c(Cl)c2C(=O)N1c1ccc(CCc2ccccc2)cc1", "IC50": 17}
{"smiles": "O=C1c2ccccc2C(=O)N1c1cccc(CCc2ccccc2)c1", "IC50": "> 100"}
{"smiles": "O=C1c2c(Cl)c(Cl)c(Cl)c(Cl)c2C(=O)N1c1ccccc1CCc1ccccc1", "IC50": "> 100"}
{"smiles": "COc1cccc(CCc2cccc(N3C(=O)c4c(Cl)c(Cl)c(Cl)c(Cl)c4C3=O)c2)c1", "IC50": 69}
{"smiles": "O=C1c2ccccc2C(=O)N1c1ccc(CCc2ccc(O)cc2)cc1", "IC50": "> 100"}
{"smiles": "COc1ccc(CCc2cccc(N3C(=O)c4c(Cl)c(Cl)c(Cl)c(Cl)c4C3=O)c2)cc1", "IC50": 49}
{"smiles": "O=C1c2ccccc2C(=O)N1c1ccc(/C=C/c2ccc(O)c(O)c2)cc1", "IC50": "> 100"}
{"smiles": "O=C1c2ccccc2C(=O)N1c1ccc(/C=C/c2ccccc2)cc1", "IC50": 90}
{"smiles": "O=C1c2c(Cl)c(Cl)c(Cl)c(Cl)c2C(=O)N1c1ccc(/C=C/c2ccc(O)c(O)c2)cc1", "IC50": "> 100"}
{"smiles": "O=C1c2c(Cl)c(Cl)c(Cl)c(Cl)c2C(=O)N1c1cccc(/C=C/c2ccccc2)c1", "IC50": 31}
{"smiles": "O=C1c2c(Cl)c(Cl)c(Cl)c(Cl)c2C(=O)N1c1cccc(CCc2cccc(O)c2)c1", "IC50": 50}
{"target": "Liver X receptor (LXR alpha AND LXR beta) (Homo sapiens) (UniProt Q13133+P55055)", "test": "Selectivity ratio of IC50 for human LXRbeta over IC50 for human LXRalpha", "format": "protein assay"}
{"smiles": "COc1ccc(CCc2ccc(N3C(=O)c4ccccc4C3=O)cc2)cc1", "Selectivity Index": "> 150"}
{"target": "T1, Oxysterols receptor LXR-alpha (Homo sapiens, UniProt Q13133)", "T1 sequence (Q13133 whole entry)": "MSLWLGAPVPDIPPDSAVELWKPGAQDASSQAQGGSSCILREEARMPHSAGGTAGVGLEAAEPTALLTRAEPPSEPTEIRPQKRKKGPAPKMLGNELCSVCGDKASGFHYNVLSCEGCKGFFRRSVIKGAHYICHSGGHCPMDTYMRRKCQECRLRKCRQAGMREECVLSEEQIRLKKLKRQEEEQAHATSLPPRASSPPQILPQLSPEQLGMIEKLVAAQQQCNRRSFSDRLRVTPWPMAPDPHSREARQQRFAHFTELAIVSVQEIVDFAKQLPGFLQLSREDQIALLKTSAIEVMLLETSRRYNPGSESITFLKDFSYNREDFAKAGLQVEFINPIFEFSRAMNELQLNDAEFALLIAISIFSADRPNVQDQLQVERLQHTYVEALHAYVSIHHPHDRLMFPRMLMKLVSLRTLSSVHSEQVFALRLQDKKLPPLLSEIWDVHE", "test": "Antagonist activity at human LXRalpha expressed in HEK293 cells assessed as inhibition of beta-galactosidase activity by luciferase reporter gene assay", "format": "functional, cell-based", "units": {"IC50": "µM"}}
{"smiles": "O=C1c2ccccc2C(=O)N1c1ccc(CCc2cccc(O)c2)cc1", "IC50": 7.5}
{"smiles": "O=C1c2c(Cl)c(Cl)c(Cl)c(Cl)c2C(=O)N1c1ccc(CCc2ccc(O)cc2)cc1", "IC50": "> 30"}
{"smiles": "COc1ccc(CCc2ccc(N3C(=O)c4c(Cl)c(Cl)c(Cl)c(Cl)c4C3=O)cc2)cc1OC", "IC50": "> 30"}
{"smiles": "COc1ccc(CCc2cccc(N3C(=O)c4ccccc4C3=O)c2)cc1OC", "IC50": "> 30"}
{"smiles": "O=C1c2c(Cl)c(Cl)c(Cl)c(Cl)c2C(=O)N1c1cccc(CCc2ccccc2)c1", "IC50": "> 30"}
{"smiles": "O=C1c2c(Cl)c(Cl)c(Cl)c(Cl)c2C(=O)N1c1cccc(/C=C/c2ccc(O)c(O)c2)c1", "IC50": 6.6}
{"smiles": "COc1ccc(CCc2ccc(N3C(=O)c4ccccc4C3=O)cc2)cc1", "IC50": 0.2}
{"smiles": "COc1ccc(/C=C/c2ccc(N3C(=O)c4ccccc4C3=O)cc2)cc1OC", "IC50": 3.8}
{"smiles": "O=C1c2c(Cl)c(Cl)c(Cl)c(Cl)c2C(=O)N1c1ccc(CCc2ccccc2)cc1", "IC50": "> 30"}
{"smiles": "O=C1c2c(Cl)c(Cl)c(Cl)c(Cl)c2C(=O)N1c1ccccc1CCc1ccccc1", "IC50": "> 3"}
{"smiles": "COc1cccc(CCc2cccc(N3C(=O)c4c(Cl)c(Cl)c(Cl)c(Cl)c4C3=O)c2)c1", "IC50": 4.2}
{"smiles": "O=C1c2ccccc2C(=O)N1c1ccc(CCc2ccc(O)cc2)cc1", "IC50": 2.9}
{"smiles": "COc1ccc(CCc2cccc(N3C(=O)c4c(Cl)c(Cl)c(Cl)c(Cl)c4C3=O)c2)cc1", "IC50": 5.5}
{"smiles": "O=C1c2ccccc2C(=O)N1c1ccc(/C=C/c2ccc(O)c(O)c2)cc1", "IC50": 1.6}
{"smiles": "O=C1c2ccccc2C(=O)N1c1ccc(/C=C/c2ccccc2)cc1", "IC50": "> 30"}
{"smiles": "O=C1c2c(Cl)c(Cl)c(Cl)c(Cl)c2C(=O)N1c1ccc(/C=C/c2ccc(O)c(O)c2)cc1", "IC50": 2.7}
{"smiles": "O=C1c2c(Cl)c(Cl)c(Cl)c(Cl)c2C(=O)N1c1cccc(/C=C/c2ccccc2)c1", "IC50": "> 30"}
{"smiles": "O=C1c2c(Cl)c(Cl)c(Cl)c(Cl)c2C(=O)N1c1cccc(CCc2cccc(O)c2)c1", "IC50": 2.6}
{"target": "T2, Oxysterols receptor LXR-beta (Homo sapiens, UniProt P55055)", "T2 sequence (P55055 whole entry)": "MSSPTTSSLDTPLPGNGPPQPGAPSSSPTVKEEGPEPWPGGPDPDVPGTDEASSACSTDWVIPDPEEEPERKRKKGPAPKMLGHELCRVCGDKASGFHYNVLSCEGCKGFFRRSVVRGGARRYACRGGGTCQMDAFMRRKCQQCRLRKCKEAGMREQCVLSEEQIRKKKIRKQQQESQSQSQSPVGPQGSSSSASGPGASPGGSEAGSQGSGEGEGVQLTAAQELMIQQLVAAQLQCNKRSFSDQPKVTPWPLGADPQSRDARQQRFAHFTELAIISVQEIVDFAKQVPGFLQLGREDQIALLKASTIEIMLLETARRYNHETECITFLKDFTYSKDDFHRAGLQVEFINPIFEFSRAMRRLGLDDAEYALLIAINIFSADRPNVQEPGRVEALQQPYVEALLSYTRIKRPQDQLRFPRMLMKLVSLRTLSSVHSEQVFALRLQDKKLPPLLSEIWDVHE", "test": "Antagonist activity at human LXRbeta expressed in HEK293 cells assessed as inhibition of beta-galactosidase activity by luciferase reporter gene assay", "format": "functional, cell-based", "units": {"IC50": "µM"}}
{"smiles": "O=C1c2ccccc2C(=O)N1c1ccc(CCc2cccc(O)c2)cc1", "IC50": "> 30"}
{"smiles": "O=C1c2c(Cl)c(Cl)c(Cl)c(Cl)c2C(=O)N1c1ccc(CCc2ccc(O)cc2)cc1", "IC50": "> 30"}
{"smiles": "COc1ccc(CCc2ccc(N3C(=O)c4c(Cl)c(Cl)c(Cl)c(Cl)c4C3=O)cc2)cc1OC", "IC50": "> 30"}
{"smiles": "COc1ccc(CCc2cccc(N3C(=O)c4ccccc4C3=O)c2)cc1OC", "IC50": "> 30"}
{"smiles": "O=C1c2c(Cl)c(Cl)c(Cl)c(Cl)c2C(=O)N1c1cccc(CCc2ccccc2)c1", "IC50": "> 30"}
{"smiles": "O=C1c2c(Cl)c(Cl)c(Cl)c(Cl)c2C(=O)N1c1cccc(/C=C/c2ccc(O)c(O)c2)c1", "IC50": "> 30"}
{"smiles": "COc1ccc(CCc2ccc(N3C(=O)c4ccccc4C3=O)cc2)cc1", "IC50": "> 30"}
{"smiles": "COc1ccc(/C=C/c2ccc(N3C(=O)c4ccccc4C3=O)cc2)cc1OC", "IC50": "> 30"}
{"smiles": "O=C1c2c(Cl)c(Cl)c(Cl)c(Cl)c2C(=O)N1c1ccc(CCc2ccccc2)cc1", "IC50": "> 30"}
{"smiles": "O=C1c2c(Cl)c(Cl)c(Cl)c(Cl)c2C(=O)N1c1ccccc1CCc1ccccc1", "IC50": "> 3"}
{"smiles": "COc1cccc(CCc2cccc(N3C(=O)c4c(Cl)c(Cl)c(Cl)c(Cl)c4C3=O)c2)c1", "IC50": "> 30"}
{"smiles": "O=C1c2ccccc2C(=O)N1c1ccc(CCc2ccc(O)cc2)cc1", "IC50": "> 30"}
{"smiles": "COc1ccc(CCc2cccc(N3C(=O)c4c(Cl)c(Cl)c(Cl)c(Cl)c4C3=O)c2)cc1", "IC50": "> 30"}
{"smiles": "O=C1c2ccccc2C(=O)N1c1ccc(/C=C/c2ccc(O)c(O)c2)cc1", "IC50": "> 1"}
{"smiles": "O=C1c2ccccc2C(=O)N1c1ccc(/C=C/c2ccccc2)cc1", "IC50": "> 30"}
{"smiles": "O=C1c2c(Cl)c(Cl)c(Cl)c(Cl)c2C(=O)N1c1ccc(/C=C/c2ccc(O)c(O)c2)cc1", "IC50": "> 30"}
{"smiles": "O=C1c2c(Cl)c(Cl)c(Cl)c(Cl)c2C(=O)N1c1cccc(/C=C/c2ccccc2)c1", "IC50": "> 30"}
{"smiles": "O=C1c2c(Cl)c(Cl)c(Cl)c(Cl)c2C(=O)N1c1cccc(CCc2cccc(O)c2)c1", "IC50": "> 30"}
{"test_system": "Saccharomyces sp.", "test": "Inhibition of Saccharomyces sp. alpha-glucosidase by non-competitive Lineweaver-Burke analysis"}
{"smiles": "COc1ccc(CCc2ccc(N3C(=O)c4c(Cl)c(Cl)c(Cl)c(Cl)c4C3=O)cc2)cc1OC", "Activity": "Active"}
